ChEMBL document CHEMBL1142671, “Chiral DNA gyrase inhibitors. 3. Probing the chiral preference of the active site of DNA gyrase. Synthesis of 10-fluoro-6-methyl-6,7-dihydro-9-piperazinyl- 2H-benzo[a]quinolizin-20-one-3-carboxylic acid analogues” (J Med Chem, 2005)
Converted amounts (≈) assume the structure as drawn.

How the values were obtained:
[1] = target: DNA gyrase (Escherichia coli, UniProt P0AES4+P0AES6); assay: In vitro inhibitory concentration against DNA gyrase from Escherichia coli H560; assay type: protein-complex assay
In short: (§1)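 Purified DNA gyrase, isolated from Escherichia coli H560 or Micrococcus luteus; IC50 in µg/mL, averaged over triplicate runs.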

[2] = In vitro minimum inhibitory concentration against […] faecium ATCC 8043 was determined; assay type: functional
In short: (§2)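 Two-fold agar dilution series; MIC taken as the average of triplicate runs. Tested against intact Gram-positive and Gram-negative bacteria.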

[3] = test system: Staphylococcus aureus; assay: In vitro minimum inhibitory concentration against Staphylococcus aureus ATCC 6538P was determined; assay type: functional; in short: as §2
[4] = test system: Escherichia coli; assay: In vitro minimum inhibitory concentration against Escherichia coli H560 was determined; assay type: functional; in short: as §2
[5] = test system: Escherichia coli; assay: In vitro minimum inhibitory concentration against Escherichia coli SS was determined; assay type: functional; in short: as §2
[6] = test system: Escherichia coli; assay: In vitro minimum inhibitory concentration against Escherichia coli Juhl was determined; assay type: functional; in short: as §2
[7] = test system: Pseudomonas aeruginosa; assay: In vitro minimum inhibitory concentration against Pseudomonas aeruginosa was determined; assay type: functional; in short: as §2
[8] = target: Nucleic Acid; assay: In vitro inhibitory concentration against DNA gyrase from Micrococcus luteus […]; assay type: nucleic-acid assay; in short: as §1
[9] = test system: Micrococcus luteus; assay: In vitro minimum inhibitory concentration against Micrococcus luteus 9341 was determined; assay type: functional; in short: as §2
[10] = test system: Escherichia coli; assay: In vitro minimum inhibitory concentration against Escherichia coli KNK 437 was determined; assay type: functional; in short: as §2

| IC50 [1] | MIC [2] | MIC [4] | MIC [5] | MIC [6] | IC50 [8] | MIC [9] | MIC [10] | SMILES | MIC [3] | MIC [7] |
| --- | --- | --- | --- | --- | --- | --- | --- | --- | --- | --- |
| 78.3 µM | > 100 µg/mL | 25 µg/mL (≈ 97.9 µM) | 1.56 µg/mL (≈ 6.11 µM) | 25 µg/mL (≈ 97.9 µM) | > 250 µg/mL | > 100 µg/mL | > 100 µg/mL | C[C@H]1Cc2ccccc2-c2cc(=O)c(C(=O)O)cn21 | 50 µg/mL (≈ 196 µM) | 50 µg/mL (≈ 196 µM) |
| 125 µM | > 100 µg/mL | 50 µg/mL (≈ 196 µM) | 6.25 µg/mL (≈ 24.5 µM) | 25 µg/mL (≈ 97.9 µM) | > 250 µg/mL | 100 µg/mL (≈ 392 µM) | > 100 µg/mL | C[C@@H]1Cc2ccccc2-c2cc(=O)c(C(=O)O)cn21 | 25 µg/mL (≈ 97.9 µM) | 100 µg/mL (≈ 392 µM) |

| SMILES | IC50 [1] | MIC [2] | MIC [4] | MIC [5] | MIC [6] | IC50 [8] | MIC [9] | MIC [10] | MIC [3] | MIC [7] |
| --- | --- | --- | --- | --- | --- | --- | --- | --- | --- | --- |
| CC1Cc2cc(N3CCNCC3)c(F)cc2-c2cc(=O)c(C(=O)O)cn21 (stereo not given) | 83.9 µM |  |  |  | 50 µg/mL (≈ 140 µM) |  |  | 0.2 µg/mL (≈ 0.56 µM) | 25 µg/mL (≈ 70 µM) | 50 µg/mL (≈ 140 µM) |
| O=C(O)c1cn(C2CC2)c2cc(N3CCNCC3)c(F)cc2c1=O [CIPROFLOXACIN] |  | 0.78 µg/mL (≈ 2.35 µM) |  | 0.005 µg/mL (≈ 0.0151 µM) |  |  | 1.56 µg/mL (≈ 4.71 µM) |  | 0.2 µg/mL (≈ 0.604 µM) | 0.05 µg/mL (≈ 0.151 µM) |
